Measured values as given in ChEMBL document CHEMBL2150931, “Design, synthesis, and biological activity of a novel series of human sirtuin-2-selective inhibitors” (J Med Chem, 2012).

Legend:
Histone deacetylase 8 = target: T1, Histone deacetylase 8 (Homo sapiens, UniProt Q9BY41); assay: Inhibition of HDAC8
T1 sequence (Q9BY41 whole entry): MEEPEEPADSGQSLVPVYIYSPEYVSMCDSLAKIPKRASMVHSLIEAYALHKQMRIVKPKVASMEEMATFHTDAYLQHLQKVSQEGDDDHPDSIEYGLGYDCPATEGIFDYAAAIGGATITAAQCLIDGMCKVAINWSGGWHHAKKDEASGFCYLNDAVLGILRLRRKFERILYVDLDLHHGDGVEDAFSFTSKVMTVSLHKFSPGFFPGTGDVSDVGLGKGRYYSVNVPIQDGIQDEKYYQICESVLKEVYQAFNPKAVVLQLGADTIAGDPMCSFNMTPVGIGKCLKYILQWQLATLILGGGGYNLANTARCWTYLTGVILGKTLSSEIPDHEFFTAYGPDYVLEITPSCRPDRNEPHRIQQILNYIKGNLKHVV

Histone deacetylase 4 = Histone deacetylase 4 (Homo sapiens, UniProt P56524); assay: Inhibition of HDAC4
Sequence of Histone deacetylase 4 (P56524 whole entry): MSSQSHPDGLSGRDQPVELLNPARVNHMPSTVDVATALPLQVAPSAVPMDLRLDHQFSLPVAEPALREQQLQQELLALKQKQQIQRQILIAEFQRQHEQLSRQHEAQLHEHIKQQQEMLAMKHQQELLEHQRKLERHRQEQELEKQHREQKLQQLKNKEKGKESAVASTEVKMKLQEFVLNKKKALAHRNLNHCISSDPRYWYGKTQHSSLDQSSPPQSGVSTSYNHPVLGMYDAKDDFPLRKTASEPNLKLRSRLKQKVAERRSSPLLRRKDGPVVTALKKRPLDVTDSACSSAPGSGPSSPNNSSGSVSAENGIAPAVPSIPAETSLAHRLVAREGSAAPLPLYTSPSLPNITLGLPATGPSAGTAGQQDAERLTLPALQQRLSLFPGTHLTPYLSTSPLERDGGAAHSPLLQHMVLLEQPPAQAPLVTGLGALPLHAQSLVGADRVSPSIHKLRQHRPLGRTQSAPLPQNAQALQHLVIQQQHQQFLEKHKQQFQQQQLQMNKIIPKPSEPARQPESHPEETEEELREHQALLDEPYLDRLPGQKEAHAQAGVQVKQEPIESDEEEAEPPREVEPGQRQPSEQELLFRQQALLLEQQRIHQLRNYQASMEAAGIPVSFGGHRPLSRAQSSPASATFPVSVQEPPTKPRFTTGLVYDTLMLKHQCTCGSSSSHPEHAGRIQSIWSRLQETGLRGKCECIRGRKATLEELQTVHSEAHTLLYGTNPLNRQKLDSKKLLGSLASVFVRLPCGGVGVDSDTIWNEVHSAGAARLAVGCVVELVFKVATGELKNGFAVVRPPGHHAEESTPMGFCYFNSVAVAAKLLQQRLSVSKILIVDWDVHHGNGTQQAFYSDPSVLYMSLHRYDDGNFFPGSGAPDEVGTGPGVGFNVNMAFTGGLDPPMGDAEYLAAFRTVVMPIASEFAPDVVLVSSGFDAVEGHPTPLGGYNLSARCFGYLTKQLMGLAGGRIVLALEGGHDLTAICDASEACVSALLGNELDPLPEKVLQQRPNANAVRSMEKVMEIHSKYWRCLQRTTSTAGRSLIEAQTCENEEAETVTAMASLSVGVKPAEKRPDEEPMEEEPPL

[1] = target: T2, Polyamine deacetylase HDAC10 (Homo sapiens, UniProt Q969S8); assay: Inhibition of HDAC10
T2 sequence (Q969S8 whole entry): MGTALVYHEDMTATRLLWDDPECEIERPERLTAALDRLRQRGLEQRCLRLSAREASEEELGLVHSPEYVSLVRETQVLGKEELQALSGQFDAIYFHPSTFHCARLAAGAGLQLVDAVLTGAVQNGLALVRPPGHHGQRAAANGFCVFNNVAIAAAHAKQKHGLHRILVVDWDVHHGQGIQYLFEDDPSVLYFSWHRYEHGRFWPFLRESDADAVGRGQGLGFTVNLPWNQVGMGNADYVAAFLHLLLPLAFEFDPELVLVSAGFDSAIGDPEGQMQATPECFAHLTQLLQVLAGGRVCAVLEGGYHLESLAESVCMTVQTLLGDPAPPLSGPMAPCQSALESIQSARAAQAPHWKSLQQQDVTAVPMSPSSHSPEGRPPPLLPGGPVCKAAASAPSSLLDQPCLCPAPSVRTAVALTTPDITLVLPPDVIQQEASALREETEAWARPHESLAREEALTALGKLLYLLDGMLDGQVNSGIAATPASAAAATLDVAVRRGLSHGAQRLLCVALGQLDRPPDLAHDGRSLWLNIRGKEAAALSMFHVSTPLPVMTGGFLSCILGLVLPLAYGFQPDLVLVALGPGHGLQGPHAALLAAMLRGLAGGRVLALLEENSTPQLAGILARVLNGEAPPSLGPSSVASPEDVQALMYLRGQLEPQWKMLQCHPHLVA

[2] = target: T3, NAD-dependent protein deacetylase sirtuin-1 (Homo sapiens, UniProt Q96EB6); assay: Inhibition of human recombinant SIRT1 using Fluor de Lys-SIRT as substrate incubated for 60 mins prior to substrate addition measured after 60 mins by fluorimetric analysis
T3 sequence (Q96EB6 whole entry): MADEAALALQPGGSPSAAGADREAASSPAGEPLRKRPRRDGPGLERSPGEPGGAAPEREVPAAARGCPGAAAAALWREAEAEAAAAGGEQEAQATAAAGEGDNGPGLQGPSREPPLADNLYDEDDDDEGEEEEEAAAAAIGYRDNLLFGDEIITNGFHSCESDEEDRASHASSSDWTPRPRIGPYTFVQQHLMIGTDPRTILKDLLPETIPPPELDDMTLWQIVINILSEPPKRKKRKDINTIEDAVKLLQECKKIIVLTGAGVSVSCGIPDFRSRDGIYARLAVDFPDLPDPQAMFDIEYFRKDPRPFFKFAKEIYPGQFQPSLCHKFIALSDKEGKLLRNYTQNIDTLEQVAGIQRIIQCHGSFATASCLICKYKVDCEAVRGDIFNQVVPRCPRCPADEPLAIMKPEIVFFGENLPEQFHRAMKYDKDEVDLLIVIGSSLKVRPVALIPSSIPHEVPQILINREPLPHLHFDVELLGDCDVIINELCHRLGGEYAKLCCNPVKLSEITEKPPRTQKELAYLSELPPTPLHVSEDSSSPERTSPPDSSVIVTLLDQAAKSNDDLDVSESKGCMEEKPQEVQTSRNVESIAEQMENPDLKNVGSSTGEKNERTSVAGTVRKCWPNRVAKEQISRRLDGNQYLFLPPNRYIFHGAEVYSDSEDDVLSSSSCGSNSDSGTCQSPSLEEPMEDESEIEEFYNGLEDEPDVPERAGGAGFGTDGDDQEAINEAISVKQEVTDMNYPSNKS
Method in brief: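 Human recombinant SIRT1 run the same way: 60 min at 37 °C with 1 mM NAD⁺ and serial compound dilutions, then 25 μM Fluor de Lys-SIRT substrate for 60 min. Stopped with nicotinamide-containing Developer II and read 45 min later at ex 360/em 460 nm. IC₅₀ from logit regression of % inhibition vs control; means of ≥3 experiments.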

IC50 (Histone deacetylase 8): > 30 µM
IC50 (Histone deacetylase 4): > 30 µM
IC50 [1]: > 30 µM
IC50 [2]: > 100 µM
Structure (SMILES): NC(=O)c1ccccc1Nc1cccc(OCCc2ccccc2)c1
